# Values joined by “and” are separate entries in the source; they are usually repeats but may differ in a detail not shown here. Equal values may be shown once.
# System: U2OS
# Assay: Multiplex assay against U2OS
# Type: toxicity, cell-based
# Conditions: human
# Outline: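 Values for tubulin, mitochondrial-mass and membrane-permeability phenotypes are per cents of cells with healthy nuclei. These cells were identified by CellPathfinder machine-learning gating of live cells that had been stained at seeding with Hoechst33342, BioTracker Green Microtubule Cytoskeleton Dye, MitoTracker Red and Annexin V Alexa Fluor 680 and imaged on a CQ1 microscope at 37°C and 5% CO2 after compound addition. The gating first set Hoechst high-intensity objects apart from normal cells, then split normal cells into healthy, pyknosed or fragmented nuclei, and pyknosed cells into mitotic or apoptotic.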
# [1] = 12 h, 1 µM, compound concentration 1 uM
# [2] = 12 h, 10 µM, compound concentration 10 uM
# [3] = 24 h, 1 µM, compound concentration 1 uM
# [4] = 24 h, 10 µM, compound concentration 10 uM
# [5] = 48 h, 1 µM, compound concentration 1 uM
# [6] = 48 h, 10 µM, compound concentration 10 uM
structure (smiles),measurement,setting,value
CCn1c(-c2nonc2N)nc2c(C#CC(C)(C)O)ncc(OCC3CCCNC3)c21 (centres undefined),Population Apoptotic (%),[1],30.23% and 52.17%
same,Population Fragmented Nuclei (%),[1],3.38% and 1.86%
same,Population Healthy Nuclei (%),[1],85.45% and 83.85%
same,Population Hoechst High Intensity Objects (%),[1],0%
same,Population Membrane Permeable-Phenotype (%),[1],1.22% and 1.48%
same,Population Mitochondria Different-Phenotype (%),[1],0% and 5.93%
same,Population Mitotic Cells (%),[1],69.77% and 47.83%
same,Population Normal (%),[1],100%
same,Population Pyknosed Nuclei (%),[1],11.17% and 14.29%
same,Population Tubulin-Different-Phenotype (%),[1],0.91% and 0.74%
same,Total Cell Count,[1],385 and 161
same,Population Apoptotic (%),[2],37.04% and 27.91%
same,Population Fragmented Nuclei (%),[2],2.62% and 8.28%
same,Population Healthy Nuclei (%),[2],83.2% and 64.33%
same,Population Hoechst High Intensity Objects (%),[2],0%
same,Population Membrane Permeable-Phenotype (%),[2],0.95% and 4.95%
same,Population Mitotic Cells (%),[2],62.96% and 72.09%
same,Population Normal (%),[2],100%
same,Population Pyknosed Nuclei (%),[2],14.17% and 27.39%
same,Population Tubulin-Different-Phenotype (%),[2],2.52% and 4.95%
same,Total Cell Count,[2],381 and 157
same,Population Apoptotic (%),[3],38.6% and 42.86%
same,Population Fragmented Nuclei (%),[3],2.16% and 1.54%
same,Population Healthy Nuclei (%),[3],86.64% and 84.1%
same,Population Hoechst High Intensity Objects (%),[3],0.2% and 0.51%
same,Population Membrane Permeable-Phenotype (%),[3],0.68% and 5.49%
same,Population Mitochondria Different-Phenotype (%),[3],0.23% and 1.83%
same,Population Mitotic Cells (%),[3],61.4% and 57.14%
same,Population Normal (%),[3],99.8% and 99.49%
same,Population Pyknosed Nuclei (%),[3],11.2% and 14.36%
same,Population Tubulin-Different-Phenotype (%),[3],1.36% and 0%
same,Total Cell Count,[3],510 and 196
same,Population Apoptotic (%),[4],44.32% and 50%
same,Population Fragmented Nuclei (%),[4],2.7% and 7.78%
same,Population Healthy Nuclei (%),[4],77.53% and 56.67%
same,Population Hoechst High Intensity Objects (%),[4],0%
same,Population Membrane Permeable-Phenotype (%),[4],0.29% and 0.98%
same,Population Mitotic Cells (%),[4],55.68% and 50%
same,Population Normal (%),[4],100%
same,Population Pyknosed Nuclei (%),[4],19.78% and 35.56%
same,Population Tubulin-Different-Phenotype (%),[4],3.48% and 3.92%
same,Total Cell Count,[4],445 and 180
same,Population Apoptotic (%),[5],50% and 45.16%
same,Population Fragmented Nuclei (%),[5],2.09% and 2.15%
same,Population Healthy Nuclei (%),[5],90.19% and 88.34%
same,Population Hoechst High Intensity Objects (%),[5],0%
same,Population Membrane Permeable-Phenotype (%),[5],1.22% and 1.39%
same,Population Mitochondria Different-Phenotype (%),[5],0% and 4.51%
same,Population Mitotic Cells (%),[5],50% and 54.84%
same,Population Normal (%),[5],100%
same,Population Pyknosed Nuclei (%),[5],7.72% and 9.51%
same,Population Tubulin-Different-Phenotype (%),[5],0.49% and 1.04%
same,Total Cell Count,[5],907 and 326
same,Population Apoptotic (%),[6],65.03% and 83.08%
same,Population Fragmented Nuclei (%),[6],6.86% and 8.16%
same,Population Healthy Nuclei (%),[6],71.34% and 58.67%
same,Population Hoechst High Intensity Objects (%),[6],0%
same,Population Membrane Permeable-Phenotype (%),[6],1.71% and 7.83%
same,Population Mitochondria Different-Phenotype (%),[6],0.64% and 7.83%
same,Population Mitotic Cells (%),[6],34.97% and 16.92%
same,Population Normal (%),[6],100%
same,Population Pyknosed Nuclei (%),[6],21.8% and 33.16%
same,Population Tubulin-Different-Phenotype (%),[6],2.56% and 7.83%
NC1=NC(=O)/C(=C2\CCNC(=O)c3[nH]c4ccccc4c32)N1,Population Apoptotic (%),[1],44.68% and 29.17%
same,Population Fragmented Nuclei (%),[1],0.45% and 1.59%
same,Population Healthy Nuclei (%),[1],89.06% and 85.71%
same,Population Hoechst High Intensity Objects (%),[1],0%
same,Population Membrane Permeable-Phenotype (%),[1],1.75% and 0.62%
same,Population Mitochondria Different-Phenotype (%),[1],0% and 9.26%
same,Population Mitotic Cells (%),[1],55.32% and 70.83%
same,Population Normal (%),[1],100%
same,Population Pyknosed Nuclei (%),[1],10.49% and 12.7%
same,Population Tubulin-Different-Phenotype (%),[1],1.25% and 0%
same,Total Cell Count,[1],448 and 189
same,Population Apoptotic (%),[2],37.14% and 30.43%
same,Population Fragmented Nuclei (%),[2],3.07% and 2.13%
same,Population Healthy Nuclei (%),[2],84.98% and 85.64%
same,Population Hoechst High Intensity Objects (%),[2],0%
same,Population Membrane Permeable-Phenotype (%),[2],1.2% and 1.86%
same,Population Mitochondria Different-Phenotype (%),[2],0% and 5.59%
same,Population Mitotic Cells (%),[2],62.86% and 69.57%
same,Population Normal (%),[2],100%
same,Population Pyknosed Nuclei (%),[2],11.95% and 12.23%
same,Population Tubulin-Different-Phenotype (%),[2],2.01% and 0%
same,Total Cell Count,[2],293 and 188
same,Population Apoptotic (%),[3],52.94% and 37.04%
same,Population Fragmented Nuclei (%),[3],2.55% and 1.59%
same,Population Healthy Nuclei (%),[3],89.31% and 87.7%
same,Population Hoechst High Intensity Objects (%),[3],0%
same,Population Membrane Permeable-Phenotype (%),[3],0.54% and 0.9%
same,Population Mitochondria Different-Phenotype (%),[3],0.36% and 4.07%
same,Population Mitotic Cells (%),[3],47.06% and 62.96%
same,Population Normal (%),[3],100%
same,Population Pyknosed Nuclei (%),[3],8.13% and 10.71%
same,Population Tubulin-Different-Phenotype (%),[3],0.54% and 0%
same,Total Cell Count,[3],627 and 252
same,Population Apoptotic (%),[4],43.59% and 37.5%
same,Population Fragmented Nuclei (%),[4],2.31% and 2.43%
same,Population Healthy Nuclei (%),[4],87.69% and 84.62%
same,Population Hoechst High Intensity Objects (%),[4],0%
same,Population Membrane Permeable-Phenotype (%),[4],0.88% and 1.91%
same,Population Mitochondria Different-Phenotype (%),[4],0.29% and 5.26%
same,Population Mitotic Cells (%),[4],56.41% and 62.5%
same,Population Normal (%),[4],100%
same,Population Pyknosed Nuclei (%),[4],10% and 12.96%
same,Population Tubulin-Different-Phenotype (%),[4],0.58% and 0%
same,Total Cell Count,[4],390 and 247
same,Population Apoptotic (%),[5],41.94% and 47.37%
same,Population Fragmented Nuclei (%),[5],4.36% and 0.45%
same,Population Healthy Nuclei (%),[5],87.84% and 91.01%
same,Population Hoechst High Intensity Objects (%),[5],0%
same,Population Membrane Permeable-Phenotype (%),[5],0.76% and 1.73%
same,Population Mitochondria Different-Phenotype (%),[5],0.1% and 2.22%
same,Population Mitotic Cells (%),[5],58.06% and 52.63%
same,Population Normal (%),[5],100%
same,Population Pyknosed Nuclei (%),[5],7.8% and 8.54%
same,Population Tubulin-Different-Phenotype (%),[5],0.86% and 0.99%
same,Total Cell Count,[5],1192 and 445
same,Population Apoptotic (%),[6],40.28% and 50%
same,Population Fragmented Nuclei (%),[6],3.29% and 1.05%
same,Population Healthy Nuclei (%),[6],87.22% and 88.98%
same,Population Hoechst High Intensity Objects (%),[6],0%
same,Population Membrane Permeable-Phenotype (%),[6],0.6% and 0.29%
same,Population Mitochondria Different-Phenotype (%),[6],0% and 4.72%
same,Population Mitotic Cells (%),[6],59.72% and 50%
same,Population Normal (%),[6],100%
same,Population Pyknosed Nuclei (%),[6],9.49% and 9.97%
same,Population Tubulin-Different-Phenotype (%),[6],0.15% and 0.29%
same,Total Cell Count,[6],759 and 381
